≈ marks a conversion by molar mass, not a printed value.
Legend:
Parabodo caudatus [1] = assay: Antiprotozoal activity against Bodo caudatus at 0.6 mg/ml after 24 hrs by MTT assay; format: functional
Outline: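 Bodo caudatus (maintained at 30 °C in cereal grass medium diluted 1:1 with water, fed E. coli DH5α, subcultured every 7–12 days); 10,000 protozoa per well with penicillin/streptomycin/kanamycin, exposed 24 h to 0.6 mg/mL final; CuSO4 at same concentration as positive control, 8% DMSO solvent control. MTT added, 2 h, DMSO-dissolved, A570 viability; triplicates; inhibition vs controls.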

Parabodo caudatus [2] = assay: Antiprotozoal activity against Bodo caudatus after 48 hrs by MTT assay; format: functional
Outline: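 B. caudatus from culture in cereal grass medium diluted 1:1 with water plus E. coli DH5a, kept at 30 °C; adjusted to 1 × 10^5/mL with penicillin, streptomycin and kanamycin added; exposed 48 h to serial dilutions (final 0.0001–1000 µg/mL) at 37 °C/5% CO2; MTT added for 4 h, crystals dissolved in DMSO, A570 read; LC50 from triplicate determinations.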

Parabodo caudatus [3] = assay: Antiprotozoal activity against Bodo caudatus hrs by MTT assay; format: functional, organism-based; details: TDE = time-dependent effect
Outline: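 B. caudatus adjusted to 1 × 10^5/mL in growth medium with penicillin/streptomycin/kanamycin, exposed 48 h at 37 °C/5% CO2 to serial dilutions (0.0001–1000 µg/mL final). MTT added for further 4 h, crystals dissolved in DMSO, absorbance 570 nm. LC50 (50% lethal concentration) from mean ± SD of triplicates.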

[4] = Cytotoxicity against BHK cells at 100 ug/ml after 48 hrs by MTT assay; format: cell-based, Mesocricetus auratus; details: hamster; for Activity: bhk, 48 h
Outline: (§1)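 BHK cells (DMEM/F10 1:1, 10% fetal calf serum, penicillin/streptomycin, 37 °C/5% CO2) at 1 × 10^5/mL, adhered overnight, exposed 48 h to serial dilutions (0.0001–100 µg/mL in figure). MTT for 4 h, DMSO solubilisation, A570; survival vs untreated cells; CC50 from triplicate means ± SD.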

[5] = Cytotoxicity against BHK cells after 48 hrs by MTT assay; format: cell-based, Mesocricetus auratus; details: hamster; outline: as §1

SMILES	Activity (Parabodo caudatus [1]) [%]	LC50 (Parabodo caudatus [2]) [mg/L]	Activity (Parabodo caudatus [3])	Activity [4]	CC50 at 48 h [5] [mg/L]	CC50 at 48 h ([4]; BHK cells) [mg/L]
COc1cc(O)c(C(=O)/C=C/c2ccc(O)cc2)cc1-c1cc(/C=C/C(=O)c2ccc(O)cc2O)ccc1O	75	118 (≈ 226 µM)	tde	Non-toxic		
O=C(/C=C/c1ccc(O)c(-c2cc(C(=O)/C=C/c3ccc(O)cc3)c(O)cc2O)c1)c1ccccc1	75	20.6 (≈ 43 µM)	tde	Non-toxic		
CC(C)=CCc1c(O)ccc(C(=O)/C=C/c2ccc(O)cc2)c1O [ISOBAVACHALCONE]	75	4.36 (≈ 13.4 µM)	tde		86.9 (≈ 268 µM)	
O=C(/C=C/c1ccc(O)c(-c2cc(C(=O)/C=C/c3ccc(O)cc3)c(O)cc2O)c1)c1ccc(O)cc1O [RHUSCHALCONE VI]	75	53.3 (≈ 104 µM)	tde			97.6 (≈ 191 µM)
